In ChEMBL document CHEMBL4732237, “Discovery of 4-alkoxy-2-aryl-6,7-dimethoxyquinolines as a new class of topoisomerase I inhibitors endowed with potent in vitro anticancer activity” (2021):

Tests used:
Type in all cases: functional
Details in all cases: read-out: GI
NCI-H322M = assay: Growth inhibition of human NCI-H322M cells at 10 uM incubated for 48 hrs by sulforhodamine B assay relative to control
Method in brief: (§1)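 NCI one-dose screen. Cells grown in RPMI 1640 with 5% FBS and 2 mM L-glutamine, plated and incubated 24 h at 37 °C, 5% CO2. DMSO-dissolved drug added, then 48 h further incubation. Adherent cells fixed with cold TCA, suspension cells fixed after settling. Stained with 0.4% SRB, absorbance read at 515 nm. Reported as percent growth relative to no-drug control and time-zero cell number.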

M14 = assay: Growth inhibition of human M14 cells at 10 uM incubated for 48 hrs by sulforhodamine B assay relative to control
Method in brief: (§2)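 NCI-60 single-dose screen. Cells were grown in RPMI 1640 with 5% FBS and 2 mM L-glutamine and plated 24 h before drug addition. Compound was added at one concentration in DMSO-derived medium and incubated for 48 h at 37 °C in 5% CO2. Read-out was SRB protein stain at 515 nm. Result is percent growth versus the no-drug control and the time-zero cell count; values below 0 indicate lethality.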

MDA-MB-468 = assay: Growth inhibition of human MDA-MB-468 cells at 10 uM incubated for 48 hrs by sulforhodamine B assay relative to control; method in brief: as §2
HOP-92 = assay: Growth inhibition of human HOP-92 cells at 10 uM incubated for 48 hrs by sulforhodamine B assay relative to control; method in brief: as §2
SF-539 = assay: Growth inhibition of human SF-539 cells at 10 uM incubated for 48 hrs by sulforhodamine B assay relative to control; method in brief: as §1
HOP-62 = assay: Growth inhibition of human HOP-62 cells at 10 uM incubated for 48 hrs by sulforhodamine B assay relative to control; method in brief: as §2
Hs-578T = assay: Growth inhibition of human HS-578T cells at 10 uM incubated for 48 hrs by sulforhodamine B assay relative to control; method in brief: as §2
SF-268 = assay: Growth inhibition of human SF-268 cells at 10 uM incubated for 48 hrs by sulforhodamine B assay relative to control; method in brief: as §1
A498 = assay: Growth inhibition of human A498 cells at 10 uM incubated for 48 hrs by sulforhodamine B assay relative to control
Method in brief: (§3)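 NCI one-dose screen across a 59-line panel. Cells were grown in RPMI 1640 with 5% FBS and 2 mM L-glutamine, plated and pre-incubated 24 h, then exposed to drug for 48 h at 37 °C, 5% CO2. Adherent cells were fixed with cold TCA (10% final), stained with 0.4% SRB in 1% acetic acid and read at 515 nm. Result is percent growth relative to no-drug control and time-zero cell count.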

COLO 205 = assay: Growth inhibition of human COLO 205 cells at 10 uM incubated for 48 hrs by sulforhodamine B assay relative to control; method in brief: as §2
KM12 = assay: Growth inhibition of human KM12 cells at 10 uM incubated for 48 hrs by sulforhodamine B assay relative to control; method in brief: as §2
SK-MEL-5 = assay: Growth inhibition of human SK-MEL-5 cells at 10 uM incubated for 48 hrs by sulforhodamine B assay relative to control; method in brief: as §1
UACC-62 = assay: Growth inhibition of human UACC-62 cells at 10 uM incubated for 48 hrs by sulforhodamine B assay relative to control; method in brief: as §3
OVCAR-8 = assay: Growth inhibition of human OVCAR-8 cells at 10 uM incubated for 48 hrs by sulforhodamine B assay relative to control; method in brief: as §1
MDA-MB-435 = assay: Growth inhibition of human MDA-MB-435 cells at 10 uM incubated for 48 hrs by sulforhodamine B assay relative to control; method in brief: as §2
HL-60(TB) = assay: Growth inhibition of human HL-60(TB) cells at 10 uM incubated for 48 hrs by sulforhodamine B assay relative to control
Method in brief: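 NCI-60 one-dose screen: same culture, 48 h drug exposure and SRB read-out. Reported as percent growth relative to no-drug control and to time-zero cell number; 0–100 means growth inhibition, below 0 means lethality.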

SK-MEL-28 = assay: Growth inhibition of human SK-MEL-28 cells at 10 uM incubated for 48 hrs by sulforhodamine B assay relative to control; method in brief: as §1
MCF7 = assay: Growth inhibition of human MCF7 cells at 10 uM incubated for 48 hrs by sulforhodamine B assay relative to control; method in brief: as §2
OVCAR-3 = assay: Growth inhibition of human OVCAR-3 cells at 10 uM incubated for 48 hrs by sulforhodamine B assay relative to control; method in brief: as §1
UACC-257 = assay: Growth inhibition of human UACC-257 cells at 10 uM incubated for 48 hrs by sulforhodamine B assay relative to control; method in brief: as §3
SK-OV-3 = assay: Growth inhibition of human SK-OV-3 cells at 10 uM incubated for 48 hrs by sulforhodamine B assay relative to control; method in brief: as §1
LOX IMVI = assay: Growth inhibition of human LOX IMVI cells at 10 uM incubated for 48 hrs by sulforhodamine B assay relative to control; method in brief: as §2
T47D = assay: Growth inhibition of human T47D cells at 10 uM incubated for 48 hrs by sulforhodamine B assay relative to control; method in brief: as §3
MDA-MB-231 = assay: Growth inhibition of human MDA-MB-231 cells at 10 uM incubated for 48 hrs by sulforhodamine B assay relative to control; method in brief: as §2
NCI-H226 = assay: Growth inhibition of human NCI-H226 cells at 10 uM incubated for 48 hrs by sulforhodamine B assay relative to control; method in brief: as §1
EKVX = assay: Growth inhibition of human EKVX cells at 10 uM incubated for 48 hrs by sulforhodamine B assay relative to control; method in brief: as §2
PC-3 = assay: Growth inhibition of human PC-3 cells at 10 uM incubated for 48 hrs by sulforhodamine B assay relative to control; method in brief: as §1
NCI-H23 = assay: Growth inhibition of human NCI-H23 cells at 10 uM incubated for 48 hrs by sulforhodamine B assay relative to control; method in brief: as §1
SK-MEL-2 = assay: Growth inhibition of human SK-MEL-2 cells at 10 uM incubated for 48 hrs by sulforhodamine B assay relative to control; method in brief: as §1
SNB-75 = assay: Growth inhibition of human SNB-75 cells at 10 uM incubated for 48 hrs by sulforhodamine B assay relative to control; method in brief: as §1
SN12C = assay: Growth inhibition of human SN12C cells at 10 uM incubated for 48 hrs by sulforhodamine B assay relative to control; method in brief: as §1
SF-295 = assay: Growth inhibition of human SF-295 cells at 10 uM incubated for 48 hrs by sulforhodamine B assay relative to control; method in brief: as §1
SW-620 = assay: Growth inhibition of human SW-620 cells at 10 uM incubated for 48 hrs by sulforhodamine B assay relative to control; method in brief: as §3
MOLT-4 = assay: Growth inhibition of human MOLT-4 cells at 10 uM incubated for 48 hrs by sulforhodamine B assay relative to control; method in brief: as §1
OVCAR-5 = assay: Growth inhibition of human OVCAR-5 cells at 10 uM incubated for 48 hrs by sulforhodamine B assay relative to control; method in brief: as §1
NCI-H522 = assay: Growth inhibition of human NCI-H522 cells at 10 uM incubated for 48 hrs by sulforhodamine B assay relative to control; method in brief: as §1

SMILES	inhibition of growth at 10 µM (NCI-H322M)	inhibition of growth at 10 µM (M14)	inhibition of growth at 10 µM (MDA-MB-468)	inhibition of growth at 10 µM (HOP-92)	inhibition of growth at 10 µM (SF-539)	inhibition of growth at 10 µM (HOP-62)	inhibition of growth at 10 µM (Hs-578T)	inhibition of growth at 10 µM (SF-268)	inhibition of growth at 10 µM (A498)	inhibition of growth at 10 µM (COLO 205)	inhibition of growth at 10 µM (KM12)	inhibition of growth at 10 µM (SK-MEL-5)	inhibition of growth at 10 µM (UACC-62)	inhibition of growth at 10 µM (OVCAR-8)	inhibition of growth at 10 µM (MDA-MB-435)	inhibition of growth at 10 µM (HL-60(TB))	inhibition of growth at 10 µM (SK-MEL-28)	inhibition of growth at 10 µM (MCF7)	inhibition of growth at 10 µM (OVCAR-3)	inhibition of growth at 10 µM (UACC-257)	further results
COc1cc2nc(-c3ccc(Cl)cc3)cc(OCCN3CCCCC3)c2cc1OC	3%	3%	3%	3%	3%	3%	3%	3%	3%	3%	3%	3%	3%	3%	3%	3%	3%	3%	3%	3%	inhibition of growth at 10 µM (SK-OV-3): 3%; inhibition of growth at 10 µM (LOX IMVI): 3%; inhibition of growth at 10 µM (T47D): 3%; inhibition of growth at 10 µM (MDA-MB-231): 3%; inhibition of growth at 10 µM (NCI-H226): 3%; inhibition of growth at 10 µM (EKVX): 3%; inhibition of growth at 10 µM (PC-3): 3%; inhibition of growth at 10 µM (NCI-H23): 3%; inhibition of growth at 10 µM (SK-MEL-2): 3%; inhibition of growth at 10 µM (SNB-75): 3%; inhibition of growth at 10 µM (SN12C): 3%; inhibition of growth at 10 µM (SF-295): 3%; inhibition of growth at 10 µM (SW-620): 3%; inhibition of growth at 10 µM (MOLT-4): 3%; inhibition of growth at 10 µM (OVCAR-5): 3%; inhibition of growth at 10 µM (NCI-H522): 3%
COc1cc2nc(-c3ccc(Cl)cc3)cc(OCCN3CCOCC3)c2cc1OC	3%	3%	3%	3%	3%	3%	3%	3%	3%	3%	3%	3%	3%	3%	3%	3%	3%	3%	3%	3%	inhibition of growth at 10 µM (SK-OV-3): 3%; inhibition of growth at 10 µM (LOX IMVI): 3%; inhibition of growth at 10 µM (T47D): 3%; inhibition of growth at 10 µM (MDA-MB-231): 3%; inhibition of growth at 10 µM (NCI-H226): 3%; inhibition of growth at 10 µM (EKVX): 3%; inhibition of growth at 10 µM (PC-3): 3%; inhibition of growth at 10 µM (NCI-H23): 3%; inhibition of growth at 10 µM (SK-MEL-2): 3%; inhibition of growth at 10 µM (SNB-75): 3%; inhibition of growth at 10 µM (SN12C): 3%; inhibition of growth at 10 µM (SF-295): 3%; inhibition of growth at 10 µM (SW-620): 3%; inhibition of growth at 10 µM (MOLT-4): 3%; inhibition of growth at 10 µM (OVCAR-5): 3%; inhibition of growth at 10 µM (NCI-H522): 3%
COc1cc2nc(-c3ccc(Cl)cc3)cc(OCCCN3CCCCC3)c2cc1OC	62%	62%	62%	62%	62%	62%	62%	62%	62%	62%	62%	62%	62%	62%	62%	62%	62%	62%	62%	62%	inhibition of growth at 10 µM (SK-OV-3): 62%; inhibition of growth at 10 µM (LOX IMVI): 62%; inhibition of growth at 10 µM (T47D): 62%; inhibition of growth at 10 µM (MDA-MB-231): 62%; inhibition of growth at 10 µM (NCI-H226): 62%; inhibition of growth at 10 µM (EKVX): 62%; inhibition of growth at 10 µM (PC-3): 62%; inhibition of growth at 10 µM (NCI-H23): 62%; inhibition of growth at 10 µM (SK-MEL-2): 62%; inhibition of growth at 10 µM (SNB-75): 62%; inhibition of growth at 10 µM (SN12C): 62%; inhibition of growth at 10 µM (SF-295): 62%; inhibition of growth at 10 µM (SW-620): 62%; inhibition of growth at 10 µM (MOLT-4): 62%; inhibition of growth at 10 µM (OVCAR-5): 62%; inhibition of growth at 10 µM (NCI-H522): 62%
